Experimental data of several laboratories.
Protocols differ between the studies behind these lines.
Effect on: cell growth or viability

SMILES	cell line	technique	time	IC50
COc1cc(Nc2nccc(-c3cnn4nc(OC)ccc34)n2)cc(C(F)(F)F)c1	HCC1569	ATP luminescence		> 3000 nM
NCCCOc1cc(NC(=O)c2cc(OCc3c[nH]nn3)cc(C(=O)Nc3cc(OCCCN)c4ccccc4n3)n2)nc2ccccc12	WI-38	ATP luminescence	72 h	> 40000 nM
COc1cc(C(=O)c2cc(CCc3ccc(C)cc3)sc2N)cc(OC)c1OC	Molt4/C8			> 10000 nM
C=CC(=O)Nc1ccc(CCn2cc(C[C@@]3(O)C[C@@H]4c5cc(OCc6cc(C)cc(C)c6)c(OCc6cc(C)cc(C)c6)cc5CCN4[C@@H](C)C3)nn2)cc1	ASPC1	MTT		536 nM
[Cl-].[Cl-].[Ti+4].c1cc[cH-]c1.c1cc[cH-]c1	CAKI-1	XTT	72 h	> 200000 nM
CC(C)C[C@H](NC(=O)[C@H](Cc1ccccc1)NC(=O)c1cnccn1)B(O)O	EFM-192A	ATP luminescence		6.9 nM
CC(C)=CCC[C@](C)(O)[C@H]1CC[C@]2(C)[C@@H]1[C@H](O)C[C@@H]1[C@@]3(C)CC[C@H](O[C@@H]4O[C@H](CO)[C@@H](O)[C@H](O)[C@H]4O[C@@H]4O[C@H](CO)[C@@H](O)[C@H](O)[C@H]4O)C(C)(C)[C@@H]3CC[C@]12C	NCI-H358	MTT	72 h	> 100000 nM
C[C@H]1CNC(=O)c2cnn3ccc(nc23)N[C@H](C)c2cc(F)ccc2O1	HCC827	MTT	72 h	430 nM
Cc1cc(C)cc(COc2cc3c(cc2OCc2cc(C)cc(C)c2)[C@H]2C[C@](O)(Cc4cn(CCOCCOCCOCCNC(=O)[C@@H](CC(C)C)NC(=O)[C@@H](O)[C@H](N)Cc5ccccc5)nn4)C[C@H](C)N2CC3)c1	ASPC1	MTT		630 nM
CCN1C(=O)N(c2c(F)c(OC)cc(OC)c2F)Cc2cnc3[nH]c(CN4CCOCC4)cc3c21	AN3-CA	ATP luminescence	96 h	40.9 nM
Cc1cc(C)cc(COc2cc3c(cc2OCc2cc(C)cc(C)c2)[C@H]2C[C@](O)(Cc4cn(Cc5cc(C(F)(F)F)cc(C(F)(F)F)c5)nn4)C[C@H](C)N2CC3)c1	ASPC1	MTT		836 nM
N=C(Nc1ccccc1)c1cc2c(-c3ccccc3)n[nH]c2c(Nc2ccccc2)n1	WI-38	MTS	48 h	1430 nM
Cc1cc(C)cc(COc2cc3c(cc2OCc2cc(C)cc(C)c2)[C@H]2C[C@](O)(Cc4cn(CC5CC5)nn4)C[C@H](C)N2CC3)c1	ASPC1	MTT		612 nM
NCCCOc1cc(NC(=O)c2cc(OCCN)cc(C(=O)Nc3cc(OCCCN)c4ccccc4n3)n2)nc2ccccc12	WI-38	ATP luminescence	72 h	10600 nM
Cc1ccc(Cn2cc(C[C@@]3(O)C[C@@H]4c5cc(OCc6cc(C)cc(C)c6)c(OCc6cc(C)cc(C)c6)cc5CCN4[C@@H](C)C3)nn2)cc1	ASPC1	MTT		560 nM
Nc1ccn([C@@H]2O[C@H](CO)[C@@H](O)C2(F)F)c(=O)n1	ASPC1	MTT		65 nM
COc1cc(C(=O)Nc2cc(OCCN3CCCC3)c3ccccc3n2)nc(C(=O)Nc2cc(OCCN3CCCC3)c3ccccc3n2)c1	WI-38	ATP luminescence	72 h	3900 nM
Cc1cc(C)cc(COc2cc3c(cc2OCc2cc(C)cc(C)c2)[C@H]2C[C@](O)(Cc4cn(-c5ccccc5)nn4)C[C@H](C)N2CC3)c1	ASPC1	MTT		593 nM
